Published values pooled from the literature.
Lines come from different studies, so protocols differ.
CDK1 with cyclin B: Cyclin-dependent kinase 1, with cyclin B (CDK1, Homo sapiens, UniProt P06493)
CDK1 with cyclin A: Cyclin-dependent kinase 1, with cyclin A (CDK1, Homo sapiens, UniProt P06493)
CDK1 with cyclin E: Cyclin-dependent kinase 1, with cyclin E (CDK1, Homo sapiens, UniProt P06493)

SMILES | target | test | conditions | endpoint | result
CCN(CC)CCNC(=O)c1c(C)[nH]c(/C=C2\C(=O)Nc3ccc(F)cc32)c1C | CDK1 with cyclin B | enzyme activity, inhibitor | 10 µM | inhibition | 10%
Cc1ccc(C(=O)NCc2ccsc2)cc1C#Cc1cn(C(C)C)c2ncnc(N)c12 | CDK1 with cyclin B | enzyme activity, inhibitor | 1 µM | activity vs control | 100%
CC(C)[C@H](CO)Nc1nc(Nc2cccc(Cl)c2)c2ncn(C(C)C)c2n1 | CDK1 with cyclin B | cell-free assay | 0.5 µM | remaining signal | 34.9%
O=C(Nc1cnn(-c2csc(C(=O)NC3COC3)c2)c1)Nc1ccccc1Cl | CDK1 with cyclin A | enzyme activity, inhibitor | 5 µM | remaining activity | 95.5%
CC(C)(O)[C@H]1CC[C@H](Nc2ccc3ncc(-c4cccc(C(F)(F)F)c4)n3n2)CC1 | CDK1 with cyclin E | enzyme activity, inhibitor | 1 µM | remaining activity | 107%
COc1cc2ncnc(Nc3ccc(Oc4ccccc4)cc3C)c2cc1OC | CDK1 with cyclin B | enzyme activity, inhibitor | 1 µM | inhibition | 3%
Cc1sc(C(=O)NC2COC2)cc1-n1cc(NC(=O)Nc2c(F)cccc2Cl)cn1 | CDK1 with cyclin E | enzyme activity, inhibitor | 10 µM | remaining activity | 100%
CNCc1ccc(-c2cc(-c3nc(-c4ccc(S(=O)(=O)C(C)C)cc4)cnc3N)on2)cc1 | CDK1 with cyclin B | enzyme activity, inhibitor | 2 µM | inhibition | 6%
O=C(Nc1cnn(-c2csc(C(=O)NC3COC3)c2)c1)Nc1c(F)cccc1Cl | CDK1 with cyclin A | enzyme activity, inhibitor | 5 µM | remaining activity | 86.3%
N#CCCc1ccc2c(c1)-c1[nH]c3ccc([N+](=O)[O-])cc3c1CC(=O)N2 | CDK1 with cyclin B | cell-free assay | 0.5 µM | remaining signal | 9.89%
Cc1ccc(-n2nc(C(C)(C)C)cc2NC(=O)Nc2ccc(OCCN3CCOCC3)c3ccccc23)cc1 | CDK1 with cyclin B | enzyme activity, inhibitor | 10 µM | inhibition | -6%
O=C1NC(=O)c2cc(Nc3ccc(F)cc3)c(Nc3ccc(F)cc3)cc21 | CDK1 with cyclin A | cell-free assay | 0.5 µM | remaining signal | 96.1%
Cc1cc(NC(=O)c2cccc3cc(-c4cccc5[nH]nc(N)c45)ccc23)ccc1F | CDK1 with cyclin B | enzyme activity, inhibitor | 0.1 µM | activity vs control | 95%
Nc1nc(Nc2ccc(S(N)(=O)=O)cc2)nn1C(=O)c1c(F)cccc1F | CDK1 with cyclin A | cell-free assay | 0.5 µM | remaining signal | 10.3%
CNC(=O)c1cc(Oc2ccc(NC(=O)Nc3ccc(Cl)c(C(F)(F)F)c3)cc2)ccn1 | CDK1 with cyclin B | enzyme activity, inhibitor | 0.3 µM | inhibition | -5%
CCCCNc1ncc2c(-c3ccc(F)cc3)nn(C[C@H]3CC[C@H](N)CC3)c2n1 | Cyclin-dependent kinase 1 (CDK1, Homo sapiens, UniProt P06493) | target engagement in cells, inhibitor, chemoproteomics | 20 mM | inhibition | 4.2%
CC(C)(C)c1nc(-c2cccc(NS(=O)(=O)c3c(F)cccc3F)c2F)c(-c2ccnc(N)n2)s1 | Cyclin-dependent kinase 1, with cyclin E1 (CDK1, Homo sapiens, UniProt P06493) | enzyme activity, inhibitor, radiometric | 1 µM | remaining activity | 57%
COc1cc(OC)c(C=C2C(O)=Nc3ccccc32)c(OC)c1 | CDK1 with cyclin B | cell-free assay | 0.5 µM | remaining signal | 83%
CCOc1cc(-c2nncn2C)ccc1Nc1ncc2cc(C)nc(NCC(C)(C)C)c2n1 | CDK1 with cyclin B | enzyme activity, inhibitor, FRET | 1 µM | inhibition | 30%
O=Nc1c(-c2c(O)[nH]c3ccccc23)[nH]c2ccccc12 | CDK1 with cyclin B | cell-free assay | 0.5 µM | remaining signal | 68.7%
CC(C)(C)c1nc2c(s1)c1nc(N)ncc1c1ccc(NS(=O)(=O)c3c(F)cccc3F)c(F)c12 | Cyclin-dependent kinase 1, with cyclin A2 (CDK1, Homo sapiens, UniProt P06493) | enzyme activity, inhibitor, radiometric | 1 µM | remaining activity | 100%
